Measured values reported in ChEMBL document CHEMBL4261546, “Synthesis of novel pentacyclic triterpene-Neu5Ac2en derivatives and investigation of their in vitro anti-influenza entry activity” (Medchemcomm, 2017).
Calls of active or inactive are those of the source. No cut-off for these calls is given here.

How the values were obtained:
MDCK [1] = test: Cytotoxicity against MDCK cells assessed as reduction in cell viability at 100 uM after 40 hrs by CellTiter-Glo assay; type: cell-based, Canis lupus familiaris; details: dog
In short: (§1)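 Preliminary cytotoxicity screen in MDCK cells at 10 μM and 100 μM. Cells seeded overnight in DMEM with 10% FBS at 37 °C, 5% CO2, then exposed to compound for 40 h. CellTiter-Glo read-out, viability expressed as % of untreated control after background correction. Paclitaxel served as positive control.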

MDCK [2] = test: Cytotoxicity against MDCK cells assessed as reduction in cell viability at 10 uM after 40 hrs by CellTiter-Glo assay; type: cell-based, Canis lupus familiaris; details: dog; in short: as §1
MDCK [3] = test: Cytotoxicity against MDCK cells assessed as morphological changes up to 100 uM after 40 hrs by microscopic method; type: cell-based, Canis lupus familiaris; details: dog
In short: (§2)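 MDCK cultures were set up as in the CPE assay: compound with or without A/WSN/33 infection (MOI 0.1), DMEM with 1% FBS and TPCK-trypsin. At 40 h post-infection, wells carrying compound up to 100 μM were inspected microscopically. Scored features were cell aggregation and detachment from the dish.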

[4] = target: Neuraminidase (Influenza A virus (strain A/Wilson-Smith/1933 H1N1) (Influenza A virus(strain A/WS/1933 H1N1))) (UniProt P03470); test: Inhibition of Influenza A virus (A/WSN/33(H1N1)) NA up to 100 uM using 4-MUNANA as substrate after 30 mins by fluorescence spectrophotometric assay; details: Influenza A virus (A/WSN/1933(H1N1))
In short: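 NA activity was measured with A/WSN/33 virus as the enzyme source, mixed with compound and 20 μM MUNANA in 32.5 mM MES (4 mM CaCl2, pH 6.5). Incubated 30 min at 37 °C, then stopped with 34 mM NaOH. Fluorescent product read at ex 360 nm / em 460 nm.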

Influenza A virus [5] = test: Antiviral activity against Influenza A virus (A/WSN/33(H1N1)) infected in MDCK cells assessed as reduction in virus-induced cytopathic effect after 40 hrs by CellTiter-Glo assay; type: functional, organism-based; details: A/WSN/1933(H1N1)
In short: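 MDCK cells grown overnight in DMEM with 10% FBS at 37 °C, 5% CO2. Medium replaced with compound plus A/WSN/33 virus (MOI 0.1) in DMEM with 1% FBS, 2 μg/mL TPCK-trypsin and 1% DMSO final. After 40 h, CellTiter-Glo luminescence read as CPE. IC50 is the mean of ≥3 independent determinations with standard deviations.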

[6] = Selectivity index, ratio of CC50 for MDCK cells to IC50 for Influenza A virus (A/WSN/33(H1N1)) infected in MDCK cells; type: toxicity, cell-based; details: dog, read-out: Ratio CC50/IC50
In short: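 SI = CC50/IC50. CC50 comes from the 40 h CellTiter-Glo viability assay in uninfected MDCK cells. IC50 comes from the 40 h CellTiter-Glo CPE-reduction assay with A/WSN/33 at MOI 0.1.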

[7] = target: Hemagglutinin (Influenza A virus) (UniProt B4URE7); test: Inhibition of Influenza A virus (A/WSN/33(H1N1)) HA-mediated haemagglutination in chicken RBC at 1.5 to 40 uM after 30 mins; type: cell-based; details: Influenza A virus (A/WSN/1933(H1N1))
In short: (§3)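 Hemagglutination assay. Freshly prepared 1% v/v chicken RBCs in saline were then added. After 30 min at room temperature, RBC aggregation was scored visually. Anti-HA antibody was the reference.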

Influenza A virus [8] = test: Antiviral activity against Influenza A virus (A/WSN/33(H1N1)) infected in MDCK cells assessed as reduction in virus-induced cytopathic effect up to 100 uM after 40 hrs by microscopic method; type: functional, organism-based; details: A/WSN/1933(H1N1); in short: as §2
[9] = Cytotoxicity against MDCK cells assessed as reduction in cell viability after 40 hrs by CellTiter-Glo assay; type: cell-based, Canis lupus familiaris; details: dog
In short: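 MDCK cells seeded in DMEM with 10% FBS and cultured overnight at 37 °C, 5% CO2. Compounds added and incubated 40 h, then CellTiter-Glo viability measured. Viability % = background-corrected signal of treated well divided by control well, ×100. CC50 is the concentration giving 50% cell death.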

Erythrocyte = test: Induction of haemagglutination in chicken RBC at 1.5 to 40 uM after 30 mins; type: cell-based, Gallus gallus; details: 0.5 h; in short: as §3
[10] = Inhibition of Influenza virus NA; parameters: species or system unidentified influenza virus

Chain of Neuraminidase (Influenza A virus (strain A/Wilson-Smith/1933 H1N1) (Influenza A virus(strain A/WS/1933 H1N1))) (P03470 whole entry): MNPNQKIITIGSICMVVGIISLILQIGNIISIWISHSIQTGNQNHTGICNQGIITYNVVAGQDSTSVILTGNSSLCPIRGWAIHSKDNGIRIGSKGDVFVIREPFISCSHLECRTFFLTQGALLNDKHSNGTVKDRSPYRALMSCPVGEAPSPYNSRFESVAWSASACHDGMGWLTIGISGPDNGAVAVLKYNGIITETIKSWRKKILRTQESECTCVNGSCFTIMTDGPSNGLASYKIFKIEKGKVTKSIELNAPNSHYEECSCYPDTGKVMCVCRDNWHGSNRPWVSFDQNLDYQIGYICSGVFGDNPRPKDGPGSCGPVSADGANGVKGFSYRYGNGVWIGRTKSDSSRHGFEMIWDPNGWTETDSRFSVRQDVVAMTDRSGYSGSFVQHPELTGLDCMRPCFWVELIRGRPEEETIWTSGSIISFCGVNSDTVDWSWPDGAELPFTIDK
Chain of Hemagglutinin (Influenza A virus) (B4URE7 as listed by the source): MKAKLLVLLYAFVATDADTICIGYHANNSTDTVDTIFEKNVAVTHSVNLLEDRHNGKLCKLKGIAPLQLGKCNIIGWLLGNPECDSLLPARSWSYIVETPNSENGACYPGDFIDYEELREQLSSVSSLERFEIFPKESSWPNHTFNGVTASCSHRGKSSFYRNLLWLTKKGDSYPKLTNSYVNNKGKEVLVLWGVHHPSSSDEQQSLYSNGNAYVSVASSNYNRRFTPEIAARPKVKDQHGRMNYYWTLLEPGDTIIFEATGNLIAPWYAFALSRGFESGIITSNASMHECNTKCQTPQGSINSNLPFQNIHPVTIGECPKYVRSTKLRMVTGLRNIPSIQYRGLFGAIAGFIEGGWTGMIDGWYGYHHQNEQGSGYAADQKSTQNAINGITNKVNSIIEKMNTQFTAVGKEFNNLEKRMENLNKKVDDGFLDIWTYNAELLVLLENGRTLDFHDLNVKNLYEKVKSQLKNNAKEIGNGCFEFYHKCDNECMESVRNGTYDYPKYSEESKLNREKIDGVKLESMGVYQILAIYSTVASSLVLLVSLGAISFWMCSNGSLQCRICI

Compound | Activity (MDCK [1]) | Activity (MDCK [2]) | IC50 (Influenza A virus [5]) [µM] | selectivity ratio [6] | CC50 at 40 h [9] [µM] | further results
COC(=O)C1=C[C@H](n2cc(CNC(=O)[C@]34CC[C@@H](C)[C@H](C)[C@H]3C3=CC[C@@H]5[C@@]6(C)CC[C@H](O)C(C)(C)[C@@H]6CC[C@@]5(C)[C@]3(C)CC4)nn2)[C@@H](NC(C)=O)[C@H]([C@H](OC(C)=O)[C@@H](COC(C)=O)OC(C)=O)O1 | Toxic | Non-Toxic | – | – | – | –
COC(=O)C1=C[C@H](NC(=O)[C@]23CCC(C)(C)C[C@H]2C2=CC[C@@H]4[C@@]5(C)CC[C@H](O)C(C)(C)[C@@H]5CC[C@@]4(C)[C@]2(C)CC3)[C@@H](NC(C)=O)[C@H]([C@H](OC(C)=O)[C@@H](COC(C)=O)OC(C)=O)O1 | – | Non-Toxic | 8.3 | 22.7 | 188 | Activity (MDCK [3]): Non-Toxic; inhibition [4]: inactive; inhibition [7]: Active; Activity (Influenza A virus [8]): Active; Activity (Erythrocyte): Non-Toxic
C=C(C)[C@@H]1CC[C@]2(C(=O)N[C@H]3C=C(C(=O)OC)O[C@@H]([C@H](OC(C)=O)[C@@H](COC(C)=O)OC(C)=O)[C@@H]3NC(C)=O)CC[C@]3(C)[C@H](CC[C@@H]4[C@@]5(C)CC[C@H](O)C(C)(C)[C@@H]5CC[C@]43C)[C@@H]12 | – | Non-Toxic | > 100 | – | – | –
CC(=O)N[C@H]1[C@H]([C@H](O)[C@H](O)CO)OC(C(=O)O)=C[C@@H]1O [NEU5AC2EN] | – | – | – | – | – | Ki [10]: 4 µM
COC(=O)C1=C[C@H](n2cc(CNC(=O)[C@]34CC[C@@H](C)[C@H](C)[C@H]3C3=CC[C@@H]5[C@@]6(C)CC[C@H](O)C(C)(C)[C@@H]6CC[C@@]5(C)[C@]3(C)CC4)nn2)[C@@H](NC(C)=O)[C@H]([C@H](O)[C@H](O)CO)O1 | Toxic | Non-Toxic | > 100 | – | – | –
C=C(C)[C@@H]1CC[C@]2(C(=O)NCc3cn([C@H]4C=C(C(=O)OC)O[C@@H]([C@H](O)[C@H](O)CO)[C@@H]4NC(C)=O)nn3)CC[C@]3(C)[C@H](CC[C@@H]4[C@@]5(C)CC[C@H](O)C(C)(C)[C@@H]5CC[C@]43C)[C@@H]12 | – | Non-Toxic | > 100 | – | – | –
COC(=O)C1=C[C@@H](n2cc(CNC(=O)[C@]34CC[C@@H](C)[C@H](C)[C@H]3C3=CC[C@@H]5[C@@]6(C)CC[C@H](O)C(C)(C)[C@@H]6CC[C@@]5(C)[C@]3(C)CC4)nn2)[C@@H](NC(C)=O)[C@H]([C@H](O)[C@H](O)CO)O1 | Toxic | Non-Toxic | > 100 | – | – | –
COC(=O)C1=C[C@H](n2cc(CNC(=O)[C@]34CCC(C)(C)C[C@H]3C3=CC[C@@H]5[C@@]6(C)CC[C@H](O)C(C)(C)[C@@H]6CC[C@@]5(C)[C@]3(C)C[C@H]4O)nn2)[C@@H](NC(C)=O)[C@H]([C@H](OC(C)=O)[C@@H](COC(C)=O)OC(C)=O)O1 | Toxic | Non-Toxic | > 100 | – | – | –
COC(=O)C1=C[C@@H](n2cc(CNC(=O)[C@]34CCC(C)(C)C[C@H]3C3=CC[C@@H]5[C@@]6(C)CC[C@H](O)C(C)(C)[C@@H]6CC[C@@]5(C)[C@]3(C)CC4)nn2)[C@@H](NC(C)=O)[C@H]([C@H](O)[C@H](O)CO)O1 | – | Non-Toxic | > 100 | – | – | –
COC(=O)C1=C[C@H](NC(=O)[C@]23CCC(C)(C)C[C@H]2C2=CC[C@@H]4[C@@]5(C)CC[C@H](O)C(C)(C)[C@@H]5CC[C@@]4(C)[C@]2(C)CC3)[C@@H](NC(C)=O)[C@H]([C@H](O)[C@H](O)CO)O1 | Toxic | Non-Toxic | – | – | – | –
C=C(C)[C@@H]1CC[C@]2(C(=O)NCc3cn([C@H]4C=C(C(=O)OC)O[C@@H]([C@H](OC(C)=O)[C@@H](COC(C)=O)OC(C)=O)[C@@H]4NC(C)=O)nn3)CC[C@]3(C)[C@H](CC[C@@H]4[C@@]5(C)CC[C@H](O)C(C)(C)[C@@H]5CC[C@]43C)[C@@H]12 | Toxic | Non-Toxic | – | – | – | –
COC(=O)C1=C[C@H](n2cc(CNC(=O)[C@]34CCC(C)(C)C[C@H]3C3=CC[C@@H]5[C@@]6(C)CC[C@H](O)C(C)(C)[C@@H]6CC[C@@]5(C)[C@]3(C)CC4)nn2)[C@@H](NC(C)=O)[C@H]([C@H](O)[C@H](O)CO)O1 | – | Non-Toxic | 28.3 | > 7.1 | > 200 | –
COC(=O)C1=C[C@H](NC(=O)[C@]23CC[C@@H](C)[C@H](C)[C@H]2C2=CC[C@@H]4[C@@]5(C)CC[C@H](O)C(C)(C)[C@@H]5CC[C@@]4(C)[C@]2(C)CC3)[C@@H](NC(C)=O)[C@H]([C@H](O)[C@H](O)CO)O1 | Toxic | Non-Toxic | – | – | – | –
C=C(C)[C@@H]1CC[C@]2(C(=O)N[C@H]3C=C(C(=O)OC)O[C@@H]([C@H](O)[C@H](O)CO)[C@@H]3NC(C)=O)CC[C@]3(C)[C@H](CC[C@@H]4[C@@]5(C)CC[C@H](O)C(C)(C)[C@@H]5CC[C@]43C)[C@@H]12 | – | Non-Toxic | > 100 | – | – | –
COC(=O)C1=C[C@H](n2cc(CNC(=O)[C@]34CCC(C)(C)C[C@H]3C3=CC[C@@H]5[C@@]6(C)CC[C@H](O)C(C)(C)[C@@H]6CC[C@@]5(C)[C@]3(C)CC4)nn2)[C@@H](NC(C)=O)[C@H]([C@H](OC(C)=O)[C@@H](COC(C)=O)OC(C)=O)O1 | Toxic | Non-Toxic | – | – | – | –
COC(=O)C1=C[C@H](NC(=O)[C@]23CCC(C)(C)C[C@H]2C2=CC[C@@H]4[C@@]5(C)CC[C@H](O)C(C)(C)[C@@H]5CC[C@@]4(C)[C@]2(C)C[C@H]3O)[C@@H](NC(C)=O)[C@H]([C@H](OC(C)=O)[C@@H](COC(C)=O)OC(C)=O)O1 | – | Non-Toxic | 15.5 | > 32.3 | > 200 | –
COc1cc(/C=C/C(=O)CC(=O)/C=C/c2ccc(O)c(OC)c2)ccc1O [CURCUMIN] | – | – | 6.7 | 7.2 | – | –
COC(=O)C1=C[C@H](NC(=O)[C@]23CCC(C)(C)C[C@H]2C2=CC[C@@H]4[C@@]5(C)CC[C@H](O)C(C)(C)[C@@H]5CC[C@@]4(C)[C@]2(C)C[C@H]3O)[C@@H](NC(C)=O)[C@H]([C@H](O)[C@H](O)CO)O1 | – | Non-Toxic | 40.5 | > 4.9 | > 200 | –
COC(=O)C1=C[C@H](n2cc(CNC(=O)[C@]34CCC(C)(C)C[C@H]3C3=CC[C@@H]5[C@@]6(C)CC[C@H](O)C(C)(C)[C@@H]6CC[C@@]5(C)[C@]3(C)C[C@H]4O)nn2)[C@@H](NC(C)=O)[C@H]([C@H](O)[C@H](O)CO)O1 | – | Non-Toxic | 55 | > 3.6 | > 200 | –
COC(=O)C1=C[C@H](NC(=O)[C@]23CC[C@@H](C)[C@H](C)[C@H]2C2=CC[C@@H]4[C@@]5(C)CC[C@H](O)C(C)(C)[C@@H]5CC[C@@]4(C)[C@]2(C)CC3)[C@H](NC(C)=O)[C@H]([C@H](OC(C)=O)[C@@H](COC(C)=O)OC(C)=O)O1 | Non-Toxic | Non-Toxic | 19.2 | 7.1 | 136 | –
